Laboratory results reported in ChEMBL document CHEMBL4373711, “Development of 3,5-Dinitrophenyl-Containing 1,2,4-Triazoles and Their Trifluoromethyl Analogues as Highly Efficient Antitubercular Agents Inhibiting Decaprenylphosphoryl-β-d-ribofuranose 2'-Oxidase” (J Med Chem, 2019).

Assays:
[1] = Genotoxicity in Salmonella typhimurium TA98 at 30 uM in presence of rat liver S9 fraction by Ames test; type: toxicity, subcellular; details: salmonella enterica subsp. enterica serovar typhimurium, s9, 30 µM
Procedure, shortened: (§1)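 Microplate fluctuation Ames reverse-mutation test following kit instructions; TA98 detects frameshift and TA100 base-exchange mutations. Compound at 30 µM final with Aroclor-1254-induced rat liver S9 plus cofactors.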

[2] = Genotoxicity in Salmonella typhimurium TA100 at 30 uM in presence of rat liver S9 fraction by Ames test; type: toxicity, subcellular; details: salmonella enterica subsp. enterica serovar typhimurium, s9, 30 µM; procedure, shortened: as §1
[3] = Selectivity index, ratio of IC50 for human A431 cells to MIC>99 for antimycobacterial activity against Mycobacterium kansasii 6509/96 after 7 days; type: toxicity; details: read-out: Selectivity Index
[4] = Selectivity index, ratio of IC50 for human A431 cells to MIC>99 for antimycobacterial activity against Mycobacterium avium CNCTC My 330/88 after 14 days; type: toxicity; details: read-out: Selectivity Index
[5] = Selectivity index, ratio of IC50 for human HepG2 cells to MIC>99 for antimycobacterial activity against Mycobacterium avium CNCTC My 330/88 after 21 days; type: toxicity; details: read-out: Selectivity Index
[6] = Selectivity index, ratio of IC50 for human HepG2 cells to MIC>99 for antimycobacterial activity against Mycobacterium tuberculosis H37Rv CNCTC My 331/88 after 14 days; type: toxicity; details: read-out: Selectivity Index
Procedure, shortened: (§2)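 SI from HepG2 IC50 and M. tuberculosis MIC. HepG2 cells: DMEM + 10% FBS + 1 mM pyruvate, 10,000/well, 48 h treatment, 0.1% DMSO and 10% SDS controls, MTS absorbance at 490 nm.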

[7] = Selectivity index, ratio of IC50 for human HepG2 cells to MIC>99 for antimycobacterial activity against XDR Mycobacterium tuberculosis Praha 131 after 14 days; type: toxicity; details: read-out: Selectivity Index; procedure, shortened: as §2
[8] = Selectivity index, ratio of IC50 for human A431 cells to MIC>99 for antimycobacterial activity against XDR Mycobacterium tuberculosis Praha 131 after 21 days; type: toxicity; details: read-out: Selectivity Index
[9] = Selectivity index, ratio of IC50 for human HepG2 cells to MIC>99 for antimycobacterial activity against Mycobacterium kansasii 6509/96 after 21 days; type: toxicity; details: read-out: Selectivity Index
[10] = Selectivity index, ratio of IC50 for human HepG2 cells to MIC>99 for antimycobacterial activity against Mycobacterium kansasii CNCTC My 235/80 after 7 days; type: toxicity; details: read-out: Selectivity Index
[11] = Selectivity index, ratio of IC50 for human A431 cells to MIC>99 for antimycobacterial activity against Mycobacterium kansasii 6509/96 after 14 days; type: toxicity; details: read-out: Selectivity Index
[12] = Selectivity index, ratio of IC50 for human A431 cells to MIC>99 for antimycobacterial activity against Mycobacterium kansasii CNCTC My 235/80 after 7 days; type: toxicity; details: read-out: Selectivity Index
[13] = Selectivity index, ratio of IC50 for human A431 cells to MIC>99 for antimycobacterial activity against Mycobacterium kansasii CNCTC My 235/80 after 14 days; type: toxicity; details: read-out: Selectivity Index
[14] = Selectivity index, ratio of IC50 for human HepG2 cells to MIC>99 for antimycobacterial activity against Mycobacterium kansasii 6509/96 after 14 days; type: toxicity; details: read-out: Selectivity Index
[15] = Selectivity index, ratio of IC50 for human HepG2 cells to MIC>99 for antimycobacterial activity against XDR Mycobacterium tuberculosis Praha 131 after 21 days; type: toxicity; details: read-out: Selectivity Index; procedure, shortened: as §2
[16] = Selectivity index, ratio of IC50 for human HepG2 cells to MIC>99 for antimycobacterial activity against Mycobacterium avium CNCTC My 330/88 after 14 days; type: toxicity; details: read-out: Selectivity Index
[17] = Selectivity index, ratio of IC50 for human A431 cells to MIC>99 for antimycobacterial activity against XDR Mycobacterium tuberculosis Praha 131 after 14 days; type: toxicity; details: read-out: Selectivity Index
[18] = Selectivity index, ratio of IC50 for human A431 cells to MIC>99 for antimycobacterial activity against Mycobacterium tuberculosis H37Rv CNCTC My 331/88 after 21 days; type: toxicity; details: read-out: Selectivity Index
[19] = Selectivity index, ratio of IC50 for human HepG2 cells to MIC>99 for antimycobacterial activity against Mycobacterium kansasii CNCTC My 235/80 after 14 days; type: toxicity; details: read-out: Selectivity Index
[20] = Selectivity index, ratio of IC50 for human A431 cells to MIC>99 for antimycobacterial activity against Mycobacterium tuberculosis H37Rv CNCTC My 331/88 after 14 days; type: toxicity; details: read-out: Selectivity Index
[21] = Selectivity index, ratio of IC50 for human HepG2 cells to MIC>99 for antimycobacterial activity against Mycobacterium kansasii 6509/96 after 7 days; type: toxicity; details: read-out: Selectivity Index
[22] = Selectivity index, ratio of IC50 for human A431 cells to MIC>99 for antimycobacterial activity against Mycobacterium kansasii CNCTC My 235/80 after 21 days; type: toxicity; details: read-out: Selectivity Index
[23] = Selectivity index, ratio of IC50 for human A431 cells to MIC>99 for antimycobacterial activity against Mycobacterium avium CNCTC My 330/88 after 21 days; type: toxicity; details: read-out: Selectivity Index

Q: What does the source list for `O=[N+]([O-])c1cc(-c2nnc(SCc3ccccc3)n2Cc2ccccc2)cc([N+](=O)[O-])c1`?
A: Activity [1]: Non-Toxic; Activity [2]: Non-Toxic

Q: Which results are given for `O=[N+]([O-])c1cc(-c2nnc(SCc3ccccc3)n2Cc2ccccc2)cc(C(F)(F)F)c1`?
A: selectivity ratio at 168 h [3]: > 100; selectivity ratio at 336 h [4]: > 100; selectivity ratio at 504 h [5]: > 100; selectivity ratio at 336 h [6]: > 100; selectivity ratio at 336 h [7]: > 100; selectivity ratio at 504 h [8]: > 100; selectivity ratio at 504 h [9]: > 100; selectivity ratio at 168 h [10]: > 100; selectivity ratio at 336 h [11]: > 100; selectivity ratio at 168 h [12]: > 100; selectivity ratio at 336 h [13]: > 100; selectivity ratio at 336 h [14]: > 100; selectivity ratio at 504 h [15]: > 100; selectivity ratio at 336 h [16]: > 100; selectivity ratio at 336 h [17]: > 100; selectivity ratio at 504 h [18]: > 100; selectivity ratio at 336 h [19]: > 100; selectivity ratio at 336 h [20]: > 100; selectivity ratio at 168 h [21]: > 100; selectivity ratio at 504 h [22]: > 100; selectivity ratio at 504 h [23]: > 100
